Converted amounts (≈) assume the structure as drawn.
Key:
[1] = Inhibition of Staphylococcus aureus thymidylate kinase assessed as effect on conversion of dTDP to dTMP by luciferin/luciferase reporter gene based assay
[2] = Inhibition of Streptococcus pneumoniae thymidylate kinase assessed as effect on conversion of dTDP to dTMP by luciferin/luciferase reporter gene based assay
[3] = tested on: Staphylococcus aureus; assay: Antimicrobial activity against methicillin and quinolone-sensitive Staphylococcus aureus by broth microdilution method; assay type: functional
In short: (§1)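 MICs were determined against bacterial strains from the AstraZeneca collection. For S. aureus, MSQS means methicillin- and quinolone-sensitive, and MRQR means methicillin- and quinolone-resistant.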

[4] = tested on: Staphylococcus aureus; assay: Antimicrobial activity against methicillin and quinolone-resistant Staphylococcus aureus by broth microdilution method; assay type: functional; in short: as §1
[5] = tested on: Candida albicans; assay: Toxicity against Candida albicans; assay type: organism-based
[6] = biological target: T1, Thymidylate kinase (Homo sapiens, UniProt P23919); assay: Inhibition of human thymidylate kinase assessed as effect on ATP production by Escherichia coli DdlA and Malachite green reagent based assay
T1 sequence (P23919 whole entry): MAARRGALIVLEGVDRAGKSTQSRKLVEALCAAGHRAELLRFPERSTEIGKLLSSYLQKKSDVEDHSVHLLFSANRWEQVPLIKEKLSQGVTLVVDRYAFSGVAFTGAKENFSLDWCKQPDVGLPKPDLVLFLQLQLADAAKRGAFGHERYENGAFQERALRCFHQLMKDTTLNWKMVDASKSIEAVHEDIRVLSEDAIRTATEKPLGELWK

[7] = Partition coefficient, log D of the compound at pH 7.4 by shake flask method; conditions: octanol/water
[8] = Toxicity against human A549 cells; assay type: cell-based; conditions: read-out: MIC
[9] = tested on: Streptococcus pneumoniae; assay: Antimicrobial activity against Streptococcus pneumoniae by broth microdilution method; assay type: functional
In short: (§2)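 Test organisms were strains from the AstraZeneca collection.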

[10] = tested on: Enterococcus faecalis; assay: Antimicrobial activity against vancomycin-resistant Enterococcus faecalis by broth microdilution method; assay type: functional; in short: as §1
[11] = tested on: Staphylococcus aureus; assay: Antimicrobial activity against Staphylococcus aureus infected in mouse thigh infection model assessed as compound dose causing microbial infection stasis administered as single dose; assay type: functional, Thigh muscle
[12] = tested on: Streptococcus pyogenes; assay: Antimicrobial activity against Streptococcus pyogenes by broth microdilution method; assay type: functional; in short: as §2
[13] = Toxicity in Staphylococcus aureus infected mouse thigh infection model assessed as incidence of adverse events; assay type: organism-based, Thigh muscle; conditions: in vivo
[14] = tested on: Staphylococcus epidermidis; assay: Antimicrobial activity against Staphylococcus epidermidis by broth microdilution method; assay type: functional; in short: as §2
[15] = tested on: Enterococcus faecium; assay: Antimicrobial activity against linezolid-resistant Enterococcus faecium by broth microdilution method; assay type: functional; in short: as §1

Compound	IC50 [1] [nM]	IC50 [2] [nM]	MIC [3] [µg/mL]	MIC [4] [µg/mL]	logD [7]	MIC [9] [µg/mL]	further results
Cc1ccc(Oc2cccc(CN3CCC[C@H](n4cc(C)c(=O)[nH]c4=O)C3)c2)cc1Cl	1900	1000					
Cc1cn([C@H]2CCCN([C@H](C)c3ccc(C(=O)O)c(Oc4cccc(Cl)c4)c3)C2)c(=O)[nH]c1=O	2.5	0.3	4 (≈ 8.27 µM)	8 (≈ 16.5 µM)	-0.26	0.1 (≈ 0.207 µM)	MIC [5]: > 64 µg/mL; IC50 [6]: 150000 nM; MCC [8]: > 64 µg/mL
Cc1cn([C@H]2CCCN([C@@H](C)c3ccc(C(=O)O)c(Oc4cccc(Cl)c4)c3)C2)c(=O)[nH]c1=O	29.3	1	8 (≈ 16.5 µM)	8 (≈ 16.5 µM)	-0.3	0.25 (≈ 0.517 µM)	
CC[C@@H](c1ccc(C(=O)O)c(Oc2cccc(Cl)c2)c1)N1CCC[C@H](n2cc(C)c(=O)[nH]c2=O)C1	18.3	3	2 (≈ 4.02 µM)	4 (≈ 8.03 µM)	0.2	0.25 (≈ 0.502 µM)	
CCC[C@H](c1ccc(C(=O)O)c(Oc2cccc(Cl)c2)c1)N1CCC[C@H](n2cc(C)c(=O)[nH]c2=O)C1	8.3	0.3	1 (≈ 1.95 µM)	1 (≈ 1.95 µM)		0.05 (≈ 0.0977 µM)	MIC [5]: > 64 µg/mL; IC50 [6]: 150000 nM; MCC [8]: > 64 µg/mL
CCC[C@@H](c1ccc(C(=O)O)c(Oc2cccc(Cl)c2)c1)N1CCC[C@H](n2cc(C)c(=O)[nH]c2=O)C1	18	0.6	4 (≈ 7.81 µM)	4 (≈ 7.81 µM)		0.1 (≈ 0.195 µM)	
Cc1cn([C@H]2CCCN([C@H](CC(C)C)c3ccc(C(=O)O)c(Oc4cccc(Cl)c4)c3)C2)c(=O)[nH]c1=O		< 0.2	1 (≈ 1.9 µM)	1 (≈ 1.9 µM)	0.9	0.03 (≈ 0.057 µM)	
Cc1cn([C@H]2CCCN([C@@H](CC(C)C)c3ccc(C(=O)O)c(Oc4cccc(Cl)c4)c3)C2)c(=O)[nH]c1=O	13.5	0.6	2 (≈ 3.8 µM)	2 (≈ 3.8 µM)	0.9	0.05 (≈ 0.0951 µM)	
Cc1cn([C@H]2CCCN([C@H](CC(C)(C)C)c3ccc(C(=O)O)c(Oc4cccc(Br)c4)c3)C2)c(=O)[nH]c1=O	0.8	0.2	0.25 (≈ 0.428 µM)	0.25 (≈ 0.428 µM)	1.1	0.02 (≈ 0.0342 µM)	MIC [10]: 1 µg/mL (≈ 1.71 µM); Activity [11]: 150 mg/kg; MIC [5]: > 64 µg/mL; IC50 [6]: 62000 nM; MIC [12]: 0.08 µg/mL (≈ 0.137 µM); NOAEL [13]: 800 mg/kg/day; MIC [14]: 2 µg/mL (≈ 3.42 µM); MCC [8]: > 64 µg/mL; MIC [15]: 0.25 µg/mL (≈ 0.428 µM)
Cc1cn([C@H]2CCCN([C@@H](CC(C)(C)C)c3ccc(C(=O)O)c(Oc4cccc(Br)c4)c3)C2)c(=O)[nH]c1=O	2.8	0.6	2 (≈ 3.42 µM)	1 (≈ 1.71 µM)	1.2	0.03 (≈ 0.0513 µM)	
CCC(C)(C)C[C@H](c1ccc(C(=O)O)c(Oc2cccc(Cl)c2)c1)N1CCC[C@H](n2cc(C)c(=O)[nH]c2=O)C1	1	0.3	0.25 (≈ 0.451 µM)	0.1 (≈ 0.18 µM)	1.4	0.05 (≈ 0.0902 µM)	MIC [5]: > 64 µg/mL; IC50 [6]: 43400 nM; MCC [8]: > 64 µg/mL
CCC(CC)C[C@H](c1ccc(C(=O)O)c(Oc2cccc(Cl)c2)c1)N1CCC[C@H](n2cc(C)c(=O)[nH]c2=O)C1	< 3	0.1	0.25 (≈ 0.451 µM)	0.1 (≈ 0.18 µM)	1.7	0.02 (≈ 0.0361 µM)	
CCCCC[C@H](c1ccc(C(=O)O)c(Oc2cccc(Br)c2)c1)N1CCC[C@H](n2cc(C)c(=O)[nH]c2=O)C1	0.5	< 0.1	0.25 (≈ 0.428 µM)	0.1 (≈ 0.171 µM)	1.1	0.01 (≈ 0.0171 µM)	MIC [10]: 0.06 µg/mL (≈ 0.103 µM); MIC [5]: > 64 µg/mL; IC50 [6]: 32000 nM; MIC [12]: 0.04 µg/mL (≈ 0.0684 µM); MIC [14]: 0.5 µg/mL (≈ 0.855 µM); MCC [8]: > 64 µg/mL; MIC [15]: 0.25 µg/mL (≈ 0.428 µM)
CCC(C)(CC)C[C@H](c1ccc(C(=O)O)c(Oc2cccc(Br)c2)c1)N1CCC[C@H](n2cc(C)c(=O)[nH]c2=O)C1	1.3	0.3	0.1 (≈ 0.163 µM)	0.03 (≈ 0.049 µM)	2	0.03 (≈ 0.049 µM)	
CCCC(C)(C)C[C@H](c1ccc(C(=O)O)c(Oc2cccc(Cl)c2)c1)N1CCC[C@H](n2cc(C)c(=O)[nH]c2=O)C1	0.7	0.3	0.25 (≈ 0.44 µM)	0.06 (≈ 0.106 µM)	2	0.06 (≈ 0.106 µM)	
Cc1cn([C@H]2CCCN([C@H](CC3CCCCC3)c3ccc(C(=O)O)c(Oc4cccc(Cl)c4)c3)C2)c(=O)[nH]c1=O	0.7	< 0.1	0.25 (≈ 0.442 µM)	0.1 (≈ 0.177 µM)		0.01 (≈ 0.0177 µM)	
Cc1cn([C@H]2CCCN([C@H](CC3CCOCC3)c3ccc(C(=O)O)c(Oc4cccc(Cl)c4)c3)C2)c(=O)[nH]c1=O	1.6	< 0.1	16 (≈ 28.2 µM)	8 (≈ 14.1 µM)	-0.25	0.1 (≈ 0.176 µM)	
Cc1cn([C@H]2CCCN([C@H](CC34CC5CC(CC(C5)C3)C4)c3ccc(C(=O)O)c(Oc4cccc(Br)c4)c3)C2)c(=O)[nH]c1=O	1.1	0.1	0.25 (≈ 0.377 µM)	0.1 (≈ 0.151 µM)	2.5	0.03 (≈ 0.0453 µM)	
Cc1cccc(Oc2cccc(CN3CCC[C@H](n4cc(C)c(=O)[nH]c4=O)C3)c2)c1	2700	300					
Cc1cn([C@H]2CCCN(Cc3cccc(Oc4cccc(F)c4)c3)C2)c(=O)[nH]c1=O	3200	400					

Compound	IC50 [1] [nM]	IC50 [2] [nM]	MIC [3] [µg/mL]	MIC [4] [µg/mL]	logD [7]	MIC [9] [µg/mL]	further results
Cc1cn([C@H]2CCCN(Cc3cccc(Oc4cccc(Cl)c4)c3)C2)c(=O)[nH]c1=O	1200	150					
Cc1cn([C@H]2CCCN(Cc3cccc(Oc4cccc(Br)c4)c3)C2)c(=O)[nH]c1=O	600	100					
Cc1cn([C@H]2CCCN(Cc3cccc(Oc4cc(F)cc(Cl)c4)c3)C2)c(=O)[nH]c1=O	2100	100					
Cc1cn([C@H]2CCCN(Cc3cccc(Oc4cc(Cl)cc(Cl)c4)c3)C2)c(=O)[nH]c1=O	1500	400					
Cc1cn([C@H]2CCCN(Cc3cccc(Oc4ccc(Cl)cc4)c3)C2)c(=O)[nH]c1=O	8500	400					
Cc1cn([C@@H]2CCCN(Cc3cccc(Oc4ccc(Cl)cc4)c3)C2)c(=O)[nH]c1=O	> 200000	5100					
Cc1cn([C@H]2CCCN(Cc3cccc(Oc4ccc(Cl)c(Cl)c4)c3)C2)c(=O)[nH]c1=O	2600	400					
Cc1cn([C@@H]2CCCN(Cc3cccc(Oc4ccc(Cl)c(Cl)c4)c3)C2)c(=O)[nH]c1=O	> 200000	18000					
Cc1cn([C@H]2CCCN(Cc3ccc(C(=O)O)c(Oc4cccc(Cl)c4)c3)C2)c(=O)[nH]c1=O	73	1.9	32 (≈ 68.1 µM)	32 (≈ 68.1 µM)		1 (≈ 2.13 µM)	
Cc1cn([C@H]2CCCN(Cc3ccc(C(=O)O)c(Oc4cccc(Br)c4)c3)C2)c(=O)[nH]c1=O	27	1	16 (≈ 31.1 µM)	32 (≈ 62.2 µM)	-0.51	1 (≈ 1.94 µM)	
Cc1cccc(Oc2cc(CN3CCC[C@H](n4cc(C)c(=O)[nH]c4=O)C3)ccc2C(=O)O)c1	114	8	64 (≈ 142 µM)	128 (≈ 285 µM)		4 (≈ 8.9 µM)	
Cc1cn([C@H]2CCCN(Cc3ccc(C(=O)O)c(Oc4cccc(F)c4)c3)C2)c(=O)[nH]c1=O	339	28	128 (≈ 282 µM)	128 (≈ 282 µM)	-1	32 (≈ 70.6 µM)	
Cc1cn([C@H]2CCCN(Cc3ccc(C(=O)O)c(Oc4cccc(C(F)(F)F)c4)c3)C2)c(=O)[nH]c1=O		10	64 (≈ 127 µM)	64 (≈ 127 µM)	-0.38	4 (≈ 7.94 µM)	MIC [5]: > 64 µg/mL; IC50 [6]: > 200000 nM; MCC [8]: > 64 µg/mL
CC[C@H](c1ccc(C(=O)O)c(Oc2cccc(Cl)c2)c1)N1CCC[C@H](n2cc(C)c(=O)[nH]c2=O)C1 (racemic)	13.7	0.6	2 (≈ 4.02 µM)	2 (≈ 4.02 µM)	0.2	0.1 (≈ 0.201 µM)	
Cc1cn(C2CCCN(Cc3cccc(Oc4cccc(C(F)(F)F)c4)c3)C2)c(=O)[nH]c1=O (racemic)		15000					
Cc1ccc(Oc2cccc(CN3CCCC(n4cc(C)c(=O)[nH]c4=O)C3)c2)cc1 (racemic)	59000	6000					
Cc1cn(C2CCCN(Cc3cccc(Oc4ccc(Cl)cc4)c3)C2)c(=O)[nH]c1=O (racemic)	35000	1300					
COc1ccc(Oc2cccc(CN3CCCC(n4cc(C)c(=O)[nH]c4=O)C3)c2)cc1 (racemic)	143000	9000					
C[C@H]1COc2c(N3CCN(C)CC3)c(F)cc3c(=O)c(C(=O)O)cn1c23.C[C@H]1COc2c(N3CCN(C)CC3)c(F)cc3c(=O)c(C(=O)O)cn1c23.O [LEVOFLOXACIN]							Activity [11]: 40 mg/kg
